{
  "source": "PubChem BioAssay AID573",
  "about": "(SRMLSC, 2007)",
  "note": "Out of some 65,000 compounds screened, about 1,400 (2.2%) were called active. The entries come from a sample that favours actives as a whole. A number with no mark means an inactive call.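 The calls were made as follows: active = growth inhibition at or above a cutoff equal to the mean over every tested compound plus 3 SD (cut at about 60% in these data); inactive = the rest.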",
  "data": [
    {"assay": "E. coli ΔtolC antibacterial growth inhibition – strain BW25113 ΔtolC::kan, 384-well, primary screen (AID 573)", "settings": "E. coli BW25113 tolC mutant growth, OD615; stronger effect = higher value; screened at 10 µM (by protocol)", "in_short": "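Test system: E. coli BW25113 ΔtolC::kan bacteria | Medium: Kanamycin-containing LB broth (50 µg/mL) | Dosing: One dose of 10 µM final | Times: 20 h incubation with compound, 37 °C | Detection: Optical density read at 615 nm | Read-out basis: Percent growth inhibition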", "values": [
      {"compound": "COC(=O)NC1(C(F)(F)F)NC(=O)N(C2CCCCC2)C1=O", "note": "(centres undefined)", "growth inhibition": "-5.17%"},
      {"compound": "Cn1c(=O)c2c(nc(Br)n2CCSc2nc3ccccc3o2)n(C)c1=O", "growth inhibition": "4.61%"},
      {"compound": "COc1ccc(-c2cc(C(F)(F)F)nc(SCCC(=O)NCc3ccco3)n2)cc1", "growth inhibition": "-9.96%"},
      {"compound": "CCCCN(C)C(=O)C1CCN(Cc2ccccn2)CC1", "growth inhibition": "-9.54%"},
      {"compound": "O=C(CSc1nc2ccccc2o1)N1CCN(c2ccccc2)CC1", "growth inhibition": "5.08%"},
      {"compound": "CCCCc1nc2ccccc2c(=O)n1NC(=O)c1c(O)c2cccc3c2n(c1=O)CC3", "growth inhibition": "34.2%"},
      {"compound": "NC(=O)c1ccccc1NC(=O)c1ccccc1F", "growth inhibition": "-2.79%"},
      {"compound": "Clc1cccc(-c2nc3nc4ccccc4nc3n2Cc2ccco2)c1", "growth inhibition": "68% (active)"},
      {"compound": "O=C(Nc1ccccc1N1CCCCC1)c1ccc2nccnc2c1", "growth inhibition": "28.8%"},
      {"compound": "Cc1ccc(C)c(S(=O)(=O)n2cnc3ccccc32)c1", "growth inhibition": "7.6%"},
      {"compound": "CCCC(=O)NC(C)C(c1cccs1)N1CCN(c2ccccc2)CC1", "note": "(centres undefined)", "growth inhibition": "1.14%"},
      {"compound": "CS(=O)(=O)N(Cc1nc2sc3c(c2c(=O)[nH]1)CCCC3)C1CCCCC1", "growth inhibition": "83.8% (active)"},
      {"compound": "CCN1CCCC1CNc1ncnc2c1[nH]c1ccc(F)cc12", "note": "(centres undefined)", "growth inhibition": "3.38%"},
      {"compound": "CC1(N2CCOCC2)CC2(O)C(=[N+]1[O-])CCc1nonc12", "note": "(centres undefined)", "growth inhibition": "-7.92%"},
      {"compound": "C=CCNC(=O)CCCOc1cccc(C)c1", "growth inhibition": "-3.22%"},
      {"compound": "CCCc1cc(=O)[nH]c(SCc2ccc(C#N)cc2)n1", "growth inhibition": "14.9%"},
      {"compound": "CCN(CC)S(=O)(=O)c1cccc(C(=O)Nc2ccccc2)c1", "growth inhibition": "38.8%"},
      {"compound": "Cc1nc2nc(COc3ccccc3)[nH]n2c(=O)c1C", "growth inhibition": "11.6%"},
      {"compound": "Cc1cc(Nc2ccccc2)n(C(=O)c2ccc(N)cc2)n1", "growth inhibition": "25.2%"},
      {"compound": "CCOC(=O)c1c(CN2CCOCC2)n(-c2ccccc2)c2ccc(O)cc12", "growth inhibition": "65.2% (active)"},
      {"compound": "O=C(Nc1ccccc1F)C1C2C=CC3(O2)C1C(=O)N(c1cccnc1)C3C(=O)NC1CCCCC1", "note": "(centres undefined)", "growth inhibition": "-12.5%"},
      {"compound": "Cc1cccc(C(=O)Nc2ccc(CC(=O)O)cc2)c1", "growth inhibition": "-16%"},
      {"compound": "FC(F)(F)COc1nc(N2CCCCC2)nc(N2CCNCC2)n1", "growth inhibition": "10.5%"},
      {"compound": "CC1(C)CC(=O)c2cc(OCC(=O)NCC3CCCO3)ccc2O1", "note": "(centres undefined)", "growth inhibition": "-5%"},
      {"compound": "Cc1ccc(S(=O)(=O)N2CCC(C(=O)N[C@@H](C)C(=O)NCCc3ccccc3)CC2)cc1", "growth inhibition": "-5.94%"},
      {"compound": "COCCNC(=O)c1ccccc1-c1nc(-c2ccccc2Cl)no1", "growth inhibition": "1.03%"},
      {"compound": "N#Cc1c(N)n(CCOC(=O)c2ccc(Cl)cc2)c2nc3ccccc3nc12", "growth inhibition": "5%"},
      {"compound": "CCOC(=O)N1CCN(C(=O)c2cn(C)c3ccc(S(=O)(=O)N4CCCC4)cc3c2=O)CC1", "growth inhibition": "-22.7%"},
      {"compound": "CCOc1ccc(CC(=O)Nc2ccc(S(=O)(=O)Nc3cc(C)on3)cc2)cc1OCC", "growth inhibition": "4.16%"},
      {"compound": "O=C(NCc1ccco1)c1cc2sccc2n1Cc1ccc(F)cc1", "growth inhibition": "56.9%"},
      {"compound": "Cc1ccc(OCC(=O)Nc2ccc(-c3nnc(-c4ccco4)o3)cc2)cc1", "growth inhibition": "-19.2%"},
      {"compound": "Cc1nc2c(C(=O)NCc3ccc4c(c3)OCO4)c[nH]n2c(=O)c1Cc1ccccc1F", "growth inhibition": "100% (active)"},
      {"compound": "Cc1cc(C)c(C#N)c(SCS(=O)c2ccc(C(C)(C)C)cc2)n1", "note": "(centres undefined)", "growth inhibition": "70.6% (active)"},
      {"compound": "CCN(CC)C(=O)CSc1nnc(-c2cccc(OC)c2)o1", "growth inhibition": "-2.54%"},
      {"compound": "Cc1cc(C)c(C#N)c(SCc2ccc3c(c2)OCO3)n1", "growth inhibition": "62.3% (active)"},
      {"compound": "COc1ccc(S(=O)(=O)N2CCOCC2)cc1C(=O)Nc1nc2ccccc2s1", "growth inhibition": "-15.6%"},
      {"compound": "CCOC(=O)N1CCC(NC(=O)Cn2cc3c(n2)CCCCC3)CC1", "growth inhibition": "-12.2%"},
      {"compound": "CC1=CC(C)(C)N(C(=O)CSc2nccn2C)c2cc(C)ccc21", "growth inhibition": "5.87%"},
      {"compound": "O=C(CC1Oc2ccccc2NC1=O)NCCCN1CCN(Cc2ccccc2)CC1", "note": "(centres undefined)", "growth inhibition": "-13.8%"},
      {"compound": "O=C(Nc1ccc(Cl)cn1)c1cnn2cccnc12", "growth inhibition": "-3.45%"},
      {"compound": "CCOc1ccccc1NC(=O)Nc1cc(OC)ccc1OC", "growth inhibition": "-9.62%"},
      {"compound": "Cc1nnc(SCC(=O)NCCOc2ccc(Cl)cc2)n1-c1ccccc1", "growth inhibition": "-1.57%"},
      {"compound": "CC(=O)Nc1ccc(-c2nn3c(C)nnc3s2)cc1C", "growth inhibition": "-9.56%"},
      {"compound": "C=CCn1cnc2scc(-c3ccccc3)c2c1=O", "growth inhibition": "6.35%"},
      {"compound": "C[C@H](NC(=O)OC(C)(C)C)c1nnc(SCC(=O)Nc2ccc(Br)cc2)o1", "growth inhibition": "15.3%"},
      {"compound": "N#Cc1nc(Cc2ccccc2)oc1NCCc1ccccc1", "growth inhibition": "74.2% (active)"},
      {"compound": "O=C(Nc1ccc(Cl)cn1)Nc1cccs1", "growth inhibition": "6.13%"},
      {"compound": "COC(=O)CNS(=O)(=O)c1ccc(Cc2ccc(S(=O)(=O)NCC(=O)OC)cc2)cc1", "growth inhibition": "69.7% (active)"},
      {"compound": "COc1ccc2c(c1)CCc1c(C(=O)N3CCc4ccccc4C3)noc1-2", "growth inhibition": "77.6% (active)"},
      {"compound": "CC(=O)c1c(C)n([O-])c2ccccc2[n+]1=O", "growth inhibition": "97.5% (active)"},
      {"compound": "CCc1nnc(NS(=O)(=O)c2ccc(NS(=O)(=O)c3ccccc3)cc2)s1", "growth inhibition": "19%"},
      {"compound": "COc1ccc(OC)c2c(N)c(C#N)c(C(F)(F)C(F)(F)F)nc12", "growth inhibition": "2.98%"},
      {"compound": "Clc1ccccc1CSc1nnc(-c2ccco2)c(-c2ccco2)n1", "growth inhibition": "9.86%"},
      {"compound": "Cc1ccc2c(c1)c1ncnc(N3CCc4ccccc4C3)c1n2C", "growth inhibition": "21.5%"},
      {"compound": "CCCc1cc(=O)n2[nH]c(SCc3ccccc3)nc2n1", "growth inhibition": "11.2%"},
      {"compound": "COCCNc1nc(-n2nc(C)cc2C)nc2sc3c(c12)CCCC3", "growth inhibition": "94.3% (active)"},
      {"compound": "CCOC(=O)c1[nH]c2ccc(OC)cc2c1NC(=O)N1CCOCC1", "growth inhibition": "-1.42%"},
      {"compound": "O=c1c(-c2ccc3c(c2)OCCO3)c(C(F)(F)F)oc2cc(O)cc(O)c12", "growth inhibition": "11.4%"},
      {"compound": "O=C(NCCCCO)C(F)(F)C(F)(F)C(F)(F)C(=O)NCCCCO", "growth inhibition": "-11%"}
    ]}
  ]
}
